Laboratory results reported in ChEMBL document CHEMBL4364340, “Discovery of N-(1-Acryloylazetidin-3-yl)-2-(1H-indol-1-yl)acetamides as Covalent Inhibitors of KRASG12C” (ACS Med Chem Lett, 2019).
Values after ≈ are worked out from the molar mass of the structure shown.

Assays:
[1] = tested on: GTPase KRas (Homo sapiens), P01116 [G12C]; experiment: Inhibition of KRAS G12C mutant (unknown origin) at 10 uM incubated for 0.2 hrs in presence of GDP by rapidfire mass spectrometry analysis relative to control
Summary of the method: (§1)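 GDP-bound KRASG12C (2 μM) incubated with 10 μM compound. Intact-protein mass spectrometry quantifies relative % covalent adduct at Cys12 at the stated time point.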

[2] = tested on: GTPase KRas (Homo sapiens), P01116 [G12C]; experiment: Inhibition of KRAS G12C mutant (unknown origin) at 10 uM incubated for 2 hrs in presence of GDP by rapidfire mass spectrometry analysis relative to control; summary of the method: as §1
[3] = tested on: GTPase KRas (Homo sapiens), P01116 [G12C]; experiment: Inhibition of KRAS G12C mutant (unknown origin) at 10 uM incubated for 20 hrs in presence of GDP by rapidfire mass spectrometry analysis relative to control; summary of the method: as §1
[4] = tested on: GTPase KRas (Homo sapiens), P01116 [G12C]; experiment: Inhibition of KRAS G12C mutant (unknown origin) assessed as pseudo first order rate constant incubated for 0.02 to 20 hrs in presence of GDP by rapidfire mass spectrometry analysis
Summary of the method: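 GDP-bound KRASG12C (2 μM) with 10 μM compound. Intact-protein MS measures covalent adduct at Cys12 after 0.02, 0.2, 2 and 20 h. Conversions between 10% and 90% are converted to kobs/[I] (M–1 s–1) under pseudo-first-order kinetics.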

[5] = Half life of compound in phosphate buffer at pH 7.4 in presence of GSH by LC/MS analysis; assay type: physicochemical; details: phosphate buffer with GSH
Summary of the method: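 Intrinsic thiol reactivity toward 5 mM glutathione. Half-life is taken from the rate at which parent compound disappears.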

GTPase KRas [6] = molecular target: GTPase KRas (Homo sapiens, UniProt P01116, C118A/G12C); experiment: Inhibition of GDP bound N terminal His-tagged KRAS G12C/C118A mutant (unknown origin) (1 to 169 residues) assessed as reduction in SOS-mediated guanine nucleotide exchange preincubated for 2 hrs followed by addition of SOS and GTP and measured after 1 hr by alphascreen assay
Summary of the method: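 Inhibitor preincubated with protein 2 h, then SOS1 and GTP added to exchange GTP into the nucleotide site. GTP loading read as proximity of RAF Ras-binding domain, which binds only active KRAS. IC50 from dose response.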

[7] = tested on: GTPase KRas (Homo sapiens), P01116 [G12C]; experiment: Inhibition of KRAS G12C mutant (unknown origin) at 10 uM incubated for 0.02 hrs in presence of GDP by rapidfire mass spectrometry analysis relative to control
Summary of the method: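 Intact-protein mass spectrometry of covalent adduct formation at Cys12 of GDP-bound KRASG12C. Test compound at 10 μM, with read-outs at 0.02, 0.2, 2 and 20 h. Values are the relative % of protein bound, measured directly under pseudo-first-order conditions. Earlier incubations in the paper used 2 μM protein.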

GTPase KRas [8] = molecular target: GTPase KRas (Homo sapiens, UniProt P01116, G12C); experiment: Inhibition of KRAS G12C mutant in human MIAPaCa2 cells assessed as reduction in EGF-induced ERK1/2 phosphorylation incubated for 4 hrs followed by EGF addition by luminescence based assay; assay type: cell-based
[9] = Solubility of compound in FASIIF measured after 72 hrs by HPLC; assay type: physicochemical; details: FaSSIF
Summary of the method: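 Solubility in fasted-state simulated intestinal fluid, measured by HPLC after equilibration at room temperature for 72 h.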

MIA PaCa-2 = experiment: Cytotoxicity against human MIAPaCa2 cells assessed as reduction in cell viability measured after 72 hrs by Celltiter-Glo luminescent cell viability assay; assay type: functional, cell-based; details: MIA PaCa-2, 72 h
Summary of the method: (§2)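 Cell viability in MIA PaCa-2 (KRAS p.G12C) or A549 (KRAS p.G12S) cells, read by CellTiter-Glo luminescence.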

A549 = experiment: Cytotoxicity against human A549 cells assessed as reduction in cell viability measured after 72 hrs by Celltiter-Glo luminescent cell viability assay; assay type: functional, cell-based; details: A549, 72 h; summary of the method: as §2
[10] = Intrinsic clearance in mouse liver microsomes at 1 uM measured after 30 mins in presence of NADPH by LC-MS analysis; assay type: ADME, Microsome; details: read-out: CLH
[11] = Intrinsic clearance in rat liver microsomes at 1 uM measured after 30 mins in presence of NADPH by LC-MS analysis; assay type: ADME, Microsome; details: read-out: CLH
[12] = Intrinsic clearance in human liver microsomes at 1 uM measured after 30 mins in presence of NADPH by LC-MS analysis; assay type: ADME, Microsome; details: read-out: CLH
[13] = Hepatic intrinsic clearance in mouse hepatocytes assessed per 10^6 cells at 0.5 uM after 60 mins; assay type: ADME, cell-based, Hepatocyte; details: read-out: CLH
Summary of the method: (§3)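 Intrinsic clearance in mouse, rat or human hepatocytes. Compound at 0.5 μM, 0.5 million cells/mL, incubated 60 min.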

[14] = Hepatic intrinsic clearance in rat hepatocytes assessed per 10^6 cells at 0.5 uM after 60 mins; assay type: ADME, cell-based, Hepatocyte; details: read-out: CLH; summary of the method: as §3
[15] = Hepatic intrinsic clearance in human hepatocytes assessed per 10^6 cells at 0.5 uM after 60 mins; assay type: ADME, cell-based, Hepatocyte; details: read-out: CLH; summary of the method: as §3
[16] = Plasma protein binding in mouse assessed as unbound fraction at 5 uM by ultracentrifugation method; assay type: ADME, cell-free
Summary of the method: (§4)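 Plasma protein binding measured by ultracentrifugation, compound at 5 μM.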

[17] = Plasma protein binding in rat assessed as unbound fraction at 5 uM by ultracentrifugation method; assay type: ADME, cell-free; summary of the method: as §4
[18] = Plasma protein binding in human assessed as unbound fraction at 5 uM by ultracentrifugation method; assay type: ADME, cell-free; summary of the method: as §4
[19] = Clearance in mouse at […]; assay type: ADME, organism-based; details: in vivo
Summary of the method: (§5)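 Mouse and rat PK: single 1 mg/kg iv dose given in 100% DMSO, and 10 mg/kg po dose given in 1% Tween 80, 2% HPMC, 97% water.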

[20] = Volume of distribution at steady state in mouse at […]; assay type: ADME, organism-based; details: in vivo; summary of the method: as §5
[21] = Half-life in mouse at 10 mg/kg, po; assay type: ADME, organism-based; details: in vivo; summary of the method: as §5
[22] = Oral bioavailability in mouse at 10 mg/kg; assay type: ADME, organism-based; details: in vivo; summary of the method: as §5
[23] = Clearance in rat at […]; assay type: ADME, organism-based; details: in vivo; summary of the method: as §5
[24] = Volume of distribution at steady state in rat at […]; assay type: ADME, organism-based; details: in vivo; summary of the method: as §5
[25] = Half-life in rat at 10 mg/kg, po; assay type: ADME, organism-based; details: in vivo; summary of the method: as §5
[26] = Oral bioavailability in rat at 10 mg/kg; assay type: ADME, organism-based; details: in vivo; summary of the method: as §5

Compound	inhibition [1] [%]	inhibition [2] [%]	inhibition [3] [%]	K [4] [M⁻¹ s⁻¹]	half-life [5] [h]	inhibition [7] [%]	IC50 (GTPase KRas [8]) [nM]	further results
C=CC(=O)N1CC(NC(=O)Cn2cc(C(=O)N3CCc4c(F)cccc4C3)c3cc(Br)ccc32)C1	77	100	100	247	1.67	–	–	–
C=CC(=O)N1CC(NC(=O)Cn2ccc3cc(Br)ccc32)C1	–	14	67	2	1.67	–	–	IC50 (GTPase KRas [6]): > 250000 nM
C=CC(=O)N1CC(NC(=O)Cn2c(C3CC3)c(C(=O)N3CCc4c(cccc4OC)C3)c3cc(Br)ccc32)C1	90	100	–	549	1.67	35	604	–
C=CC(=O)N1CC(NC(=O)Cn2cc(C(=O)N3CCc4cc(Cl)ccc4C3)c3cc(Br)ccc32)C1	55	100	100	132	1.67	–	–	–
C=CC(=O)N1CC(NC(=O)Cn2cc(C(=O)N3CCc4c(cccc4OC)C3)c3cc(Br)ccc32)C1	92	100	100	230	1.67	13	11400	–
C=CC(=O)N1CC(NC(=O)Cn2cc(C(=O)N3CCc4ccccc4C3)c3cc(Br)ccc32)C1	100	100	100	308	1.67	0	–	–
C=CC(=O)N1CC(NC(=O)Cn2cc(C(=O)NCc3ccccc3)c3cc(Br)ccc32)C1	–	29	93	5	1.67	–	–	–
C=CC(=O)N1CC(NC(=O)COc2ccc(Br)cc2NC(=O)c2cc(C)no2)C1	–	11	63	2	–	–	–	–
C=CC(=O)N1CC(NC(=O)Cn2cc(C(=O)N3CCc4cc(F)ccc4C3)c3cc(Br)ccc32)C1	86	100	100	326	1.67	–	–	–
C=CC(=O)N1CC(NC(=O)Cn2cc(C(=O)N(C)Cc3ccccc3)c3cc(Br)ccc32)C1	–	35	100	6	1.67	–	–	–
C=CC(=O)N1CC(NC(=O)Cn2c(C)c(C(=O)N3CCc4c(cccc4OC)C3)c3cc(Cl)cc(C)c32)C1	85	100	100	583	1.67	40	–	–
C=CC(=O)N1CC(NC(=O)Cn2cc(C(=O)NCCc3ccccc3)c3cc(Br)ccc32)C1	–	59	100	12	1.67	–	–	–
C=CC(=O)N1CC(NC(=O)Cn2c(C)c(C(=O)N3CCc4c(cccc4OC)C3)c3cc(Cl)ccc32)C1	34	100	100	69	1.67	–	3550	–
C=CC(=O)N1CC(NC(=O)Cn2c(C)c(C(=O)N3CCc4c(cccc4OC)C3)c3cc(Br)cc(C)c32)C1	39	100	–	83	1.67	–	299	–
C=CC(=O)N1CC(NC(=O)COc2ccc(Br)cc2)C1	–	–	–	0.3	–	–	–	–
C=CC(=O)N1CC(NC(=O)COc2ccc(Br)cc2C(=O)N2CC=C(c3ccccc3)C2)C1	–	–	–	26	1.67	–	11300	IC50 (GTPase KRas [6]): 2780 nM
C=CC(=O)N1CC(NC(=O)Cn2c(C3CC3)c(C(=O)N3CCc4c(cccc4OC)C3)c3cc(Cl)cc(C)c32)C1	94	100	100	2640	1.33	69	–	solubility at 72 h [9]: 252 µM (≈ 141 µg/mL); IC50 (MIA PaCa-2): 67 nM; IC50 (A549): 9330 nM; microsomal CLint at 1 µM [10]: 708 µL/min/mg; microsomal CLint at 1 µM [11]: 197 µL/min/mg; microsomal CLint at 1 µM [12]: 161 µL/min/mg; hepatocyte CLint at 0.5 µM [13]: 228 µL/min/1e6 cells; hepatocyte CLint at 0.5 µM [14]: 293 µL/min/1e6 cells; hepatocyte CLint at 0.5 µM [15]: 53 µL/min/1e6 cells; fraction unbound at 5 µM [16]: 0.02; fraction unbound at 5 µM [17]: 0.02; fraction unbound at 5 µM [18]: 0.04; CL/F [19]: 107 mL/min/kg; Vdss [20]: 2.9 L/kg; half-life [21]: 0.9 h; bioavailability [22]: 8%; CL/F [23]: 65 mL/min/kg; Vdss [24]: 2.6 L/kg; half-life [25]: 0.7 h; bioavailability [26]: < 1%
C=CC(=O)N1CC(NC(=O)Cn2c(C)c(C(=O)N3CCc4c(cccc4OC)C3)c3cc(Br)ccc32)C1	91	100	100	256	1.67	14	1680	–
C=CC(=O)N1CC(NC(=O)Cn2cc(C(=O)N3CCc4c(Cl)cccc4C3)c3cc(Br)ccc32)C1	67	100	100	188	1.67	–	–	–
C=CC(=O)N1CC(NC(=O)Cn2cc(C(=O)N3CCc4c(cccc4OC)C3)c3cc(Br)cc(C)c32)C1	100	100	100	> 400	1.67	–	–	–
